Holding throughout (type): cell-based
The target of experiment [1] is T1, Integrin alpha-4/beta-7 (Mus musculus) (UniProt Q00651+P26011). The experiment can be described thus: Inhibition of alpha4beta7 assessed as inhibition of Mn(2+)-activated adhesion of mouse TK-1 T cells to mouse MAdCAM-1 at <5 to 10 uM incubated for 1 hr by cell adhesion assay. The gist of the method: (§1)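 TK-1 cells (mouse AKR/Cum α4β7+/α4β1− CD8 T lymphoma), grown at 37 °C in RPMI 1640 with 10% FCS and 0.05 mM β-mercaptoethanol, were washed and held 1 h at room temperature in HBSS/10 mM Hepes with peptide. They were then activated with 2 mM MnCl₂ and added at 10⁶ cells/well to glass slides coated with mouse MAdCAM-1-Fc (10 μg/ml, FBS-blocked). Adhesion ran 30 min.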

In experiment [2] the target is T1, Integrin alpha-4/beta-7 (Mus musculus). The experiment is described as follows: Inhibition of alpha4beta7 assessed as inhibition of Mn(2+)-activated adhesion of mouse TK-1 T cells to mouse MAdCAM-1 at 100 uM incubated for 1 hr by cell adhesion assay. The gist of the method:
as §1

Experiment [3] deals with T2, Integrin alpha-4/beta-7 (Mus musculus, UniProt P26011+Q00651).
T2 sequence (Q00651 whole entry): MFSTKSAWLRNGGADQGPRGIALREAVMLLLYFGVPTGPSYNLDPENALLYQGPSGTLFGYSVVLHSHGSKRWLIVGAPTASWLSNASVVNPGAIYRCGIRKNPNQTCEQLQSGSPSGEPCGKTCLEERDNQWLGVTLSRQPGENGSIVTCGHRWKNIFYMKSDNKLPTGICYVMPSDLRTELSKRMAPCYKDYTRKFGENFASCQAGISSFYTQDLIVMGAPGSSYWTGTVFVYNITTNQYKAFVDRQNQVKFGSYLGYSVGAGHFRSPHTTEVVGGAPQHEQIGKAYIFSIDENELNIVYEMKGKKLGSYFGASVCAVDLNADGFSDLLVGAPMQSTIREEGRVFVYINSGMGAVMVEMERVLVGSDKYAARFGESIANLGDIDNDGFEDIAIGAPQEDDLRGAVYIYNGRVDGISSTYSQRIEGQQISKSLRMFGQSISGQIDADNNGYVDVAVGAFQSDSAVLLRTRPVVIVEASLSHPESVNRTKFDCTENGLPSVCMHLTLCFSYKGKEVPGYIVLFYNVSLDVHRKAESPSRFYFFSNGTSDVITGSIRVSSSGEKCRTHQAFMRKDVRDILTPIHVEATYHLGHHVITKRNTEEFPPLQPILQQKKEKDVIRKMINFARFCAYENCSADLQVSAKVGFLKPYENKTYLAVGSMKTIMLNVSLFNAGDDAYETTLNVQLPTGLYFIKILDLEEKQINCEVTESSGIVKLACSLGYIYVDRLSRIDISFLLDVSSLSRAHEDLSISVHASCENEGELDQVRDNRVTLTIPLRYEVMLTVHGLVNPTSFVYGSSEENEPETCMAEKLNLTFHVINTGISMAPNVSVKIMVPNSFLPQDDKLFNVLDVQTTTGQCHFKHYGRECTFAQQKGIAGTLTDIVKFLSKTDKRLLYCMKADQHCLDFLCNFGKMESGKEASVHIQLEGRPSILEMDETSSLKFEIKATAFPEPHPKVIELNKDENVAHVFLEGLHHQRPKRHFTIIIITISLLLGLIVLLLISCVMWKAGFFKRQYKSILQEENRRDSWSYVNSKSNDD
T2 sequence (P26011 whole entry): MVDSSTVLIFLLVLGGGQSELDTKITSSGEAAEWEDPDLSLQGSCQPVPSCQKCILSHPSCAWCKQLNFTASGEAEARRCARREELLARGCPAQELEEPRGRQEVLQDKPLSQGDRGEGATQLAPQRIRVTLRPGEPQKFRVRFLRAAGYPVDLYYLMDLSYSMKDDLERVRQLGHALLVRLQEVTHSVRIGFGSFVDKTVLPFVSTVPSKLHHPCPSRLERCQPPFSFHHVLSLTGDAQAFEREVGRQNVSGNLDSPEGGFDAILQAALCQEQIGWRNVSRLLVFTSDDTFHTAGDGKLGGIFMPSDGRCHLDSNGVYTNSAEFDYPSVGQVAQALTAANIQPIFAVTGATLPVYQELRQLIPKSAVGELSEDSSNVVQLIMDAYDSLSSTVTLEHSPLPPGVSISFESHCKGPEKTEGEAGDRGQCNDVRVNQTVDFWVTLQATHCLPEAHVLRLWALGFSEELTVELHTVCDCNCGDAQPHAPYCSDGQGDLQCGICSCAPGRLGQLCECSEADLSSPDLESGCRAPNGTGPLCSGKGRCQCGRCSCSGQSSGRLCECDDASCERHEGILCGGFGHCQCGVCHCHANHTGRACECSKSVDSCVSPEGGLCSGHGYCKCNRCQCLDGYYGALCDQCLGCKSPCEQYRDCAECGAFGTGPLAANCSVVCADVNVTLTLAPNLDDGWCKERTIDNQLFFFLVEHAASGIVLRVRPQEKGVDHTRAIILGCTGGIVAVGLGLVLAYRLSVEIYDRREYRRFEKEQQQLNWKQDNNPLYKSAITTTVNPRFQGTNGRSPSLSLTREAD
The experiment is described as follows: Inhibition of alpha4beta7 assessed as inhibition of Mn(2+)-activated adhesion of mouse TK-1 T cells to mouse MAdCAM-1 incubated for 1 hr by cell adhesion assay. The gist of the method: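 TK-1 cells (mouse AKR/Cum CD8+ α4β7+/α4β1− T lymphoma), cultured at 37 °C in RPMI 1640 with 10% FCS and 0.05 mM β-mercaptoethanol. HBSS/10 mM Hepes buffer; cells preincubated with peptide 1 h at room temperature, then activated with MnCl2 to 2 mM. Added at 10⁶ cells/well to glass slides coated with mouse MAdCAM-1-Fc (10 µg/ml, 4 °C overnight, FBS-blocked); adhesion 30 min at room temperature.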

In experiment [4] the target is T1, Integrin alpha-4/beta-7 (Mus musculus). The experiment can be described thus: Inhibition of alpha4beta7 assessed as inhibition of Mn(2+)-activated adhesion of mouse TK-1 T cells to mouse MAdCAM-1 at 25 uM incubated for 1 hr by cell adhesion assay. In short, it runs like this:
as §1

The target is the same in experiment [5]. The experiment can be described thus: Inhibition of alpha4beta7 assessed as inhibition of Mn(2+)-activated adhesion of mouse TK-1 T cells to mouse MAdCAM-1 at 50 uM incubated for 1 hr by cell adhesion assay. In short, it runs like this: as §1

Activity calls are given as the source filed them. The rule behind the calls is not given here. *1 amine or outer side, *2 acyl side, *3 side chain or, on linkers, in order; H or OH if unused. Where a SMILES comes first, the peptide text is derived from it. [ ]: non-standard residue; d: D form. The star is where a group is joined. X2 = CCc1ccc(-c2ccc(C[C@H](N[*:1])C(=O)[*:2])cc2)cc1; Biotin = O=C1N[C@H]2[C@H](CS[C@H]2CCCCC(=O)*)N1; X1 = O=C([C@H](Cc1ccc(C2CCCCC2)cc1)N[*:1])[*:2]; Bip = N[C@@H](Cc1ccc(-c2ccccc2)cc1)C(=O)O

Regarding `N=C(N)NCCC[C@H](NC(=O)CCCC[C@@H]1SC[C@@H]2NC(=O)N[C@@H]21)C(=O)N[C@@H](CCCNC(=N)N)C(=O)N[C@@H](CCCNC(=N)N)C(=O)N[C@@H](CCCNC(=N)N)C(=O)N[C@@H](CCCNC(=N)N)C(=O)N[C@@H](CCCNC(=N)N)C(=O)N[C@@H](CCCNC(=N)N)C(=O)N[C@@H](CCCNC(=N)N)C(=O)N[C@@H](CCC(=O)O)C(=O)N[C@@H](CCCNC(=N)N)C(=O)N[C@@H](Cc1ccc(-c2ccccc2)cc1)C(=O)O` (Biotin-RRRRRRRRER[Bip]-OH), the inhibition entry in experiment [1] and in experiment [4] was “Active” in each case. In addition, the inhibition came to 91.3% in experiment [2] and 80.2% in experiment [5]. Moreover, the IC50 in experiment [3] amounted to 7.3 µM.

In the case of `CCc1ccc(-c2ccc(C[C@H](NC(=O)[C@H](CCCNC(=N)N)NC(=O)[C@H](CCC(=O)O)NC(=O)[C@H](CCCNC(=N)N)NC(=O)[C@H](CCCNC(=N)N)NC(=O)[C@H](CCCNC(=N)N)NC(=O)[C@H](CCCNC(=N)N)NC(=O)[C@H](CCCNC(=N)N)NC(=O)[C@H](CCCNC(=N)N)NC(=O)[C@H](CCCNC(=N)N)NC(=O)[C@H](CCCNC(=N)N)NC(=O)CCCC[C@@H]3SC[C@@H]4NC(=O)N[C@@H]43)C(=O)O)cc2)cc1` (Biotin-RRRRRRRRER[X2]-OH), the inhibition entry in experiment [1] and in experiment [4] was “Active” throughout. In addition, the inhibition stood at 74.2% in experiment [2] and 58% in experiment [5]. Also, the IC50 in experiment [3] is 14.3 µM.

Take `N=C(N)NCCC[C@H](NC(=O)[C@H](CCCNC(=N)N)NC(=O)[C@H](CCCNC(=N)N)NC(=O)[C@H](CCCNC(=N)N)NC(=O)[C@H](CCCNC(=N)N)NC(=O)[C@H](CCCN=C(N)N)NC(=O)[C@H](CCCN=C(N)N)NC(=O)[C@H](CCCN=C(N)N)NC(=O)CCCC[C@@H]1SC[C@@H]2NC(=O)N[C@@H]21)C(=O)N[C@@H](CCC(=O)O)C(=O)N[C@@H](CCCN=C(N)N)C(=O)N[C@@H](Cc1ccc(C2CCCCC2)cc1)C(=O)O` (Biotin-RRRRRRRRER[X1]-OH): in experiment [3], the IC50 stood at 19 µM.

As a reminder, the inhibition is the change of the read-out against control, counted positive when it falls. Broadly, the IC50 is the midpoint of a concentration-inhibition curve.
